Experimental data published in PMC7814360 (Investigative Ophthalmology & Visual Science, 2021).
Ends that are not written are not given here.

Experiments:
[1] = tested on: HRECs; experiment: Tube formation assay on Matrigel; assay type: cell-based, human; settings: 25 ng/mL VEGF, three independent assays
Method in brief: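 About 2 × 10^4 HRECs were seeded on Matrigel-precoated wells, with or without 25 ng/mL VEGF, alongside test peptides or Avastin. Incubation was at 37°C for four hours per methods (three hours per legend). Three random fields per well were photographed, and total tube length and branch points were quantified by ImageJ. Three independent assays; means ± SEM.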

[2] = tested on: HRECs; experiment: Cell migration; assay type: cell-based, human; settings: 25 ng/mL VEGF; 200 µM H-KI20 or H-KI20S, or 12.5 mg/mL bevacizumab; 12 hours; three independent assays
[3] = tested on: HRECs; experiment: Cellular uptake, flow cytometry quantitative analysis; assay type: in vitro ADME, human; settings: 200 µM, three independent assays
Method in brief: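 HRECs were seeded at 1 × 10^6 on a 30-mm plate. At confluence they were exposed to FITC-labeled test peptide at 200 μM in complete medium for 30 min, 1, 6, 12 and 24 h. Cells were washed, trypsinized, resuspended in PBS and kept dark. FITC-positive cell number and mean fluorescence intensity were read by flow cytometry. Three independent assays; means ± SEM.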

[4] = tested on: HRECs; experiment: Cytotoxicity, MTS; assay type: cell-based, human; settings: H-KI20 at different concentrations; three independent assays
Method in brief: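 HRECs were seeded in 96-well plates at […]. They were treated with VEGF or test peptide, and viability was read by MTS following the manufacturer's protocol.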

[5] = tested on: HRECs; experiment: High-content image analysis, cell roundness; assay type: cell-based, human; settings: H-KI20 alone, 30 hours, Operetta HCA, interval 0.5 h
Method in brief: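 About 3 × 10^4 HRECs/well were plated in 12-well plates and allowed to attach overnight. Test compound was added 2 h before imaging. Cells were imaged live in an Operetta high-content system for […] at 0.5-h intervals. Roundness is a shape index normalized to 1.0 for a perfect circle, decreasing for elongated or irregular cells.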

[6] = target: JNK2 (Homo sapiens, UniProt P45984); experiment: Surface plasmon resonance; assay type: binding
Method in brief: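 SPR was run on a Biacore T200. The chip was conditioned with 500 mM EDTA and 100 mM NaOH. Recombinant human JNK2 at 27.5 μg/mL was captured on an NTA chip at 10 μL/min. Serial peptide concentrations were injected in PBS with 0.05% Tween-20, pH 7.4, at 25°C (association 120 s, dissociation 180 s). Double reference subtraction was applied, then a global Langmuir 1:1 fit.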

[7] = Quantification of H-KI20 in ocular tissues after topical instillation; assay type: in vivo; settings: mouse CNV model, 0.5, 1 and 3 hours after topical instillation, PRM
Method in brief: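 Choroidal neovascularization was induced in adult C57BL/6J mice with four 532-nm laser burns (100 ms, 50 μm, 120 mW) around the optic disc. On day 7, 6 μL of FITC-labeled test peptide (2 mM) was instilled topically six times at 10-min intervals (n = 3 per group). At 0.5, 1 and 3 h, sclera–choroid–RPE complex and retina were trypsin-digested. A 100 ng/mL stable-isotope-labeled internal standard was spiked in, and samples were quantified by nano-UPLC–Orbitrap PRM.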

[8] = Stability assay of H-KI20 in aqueous solutions; assay type: physicochemical; settings: 200 µg/mL, HPLC
[9] = tested on: retina; experiment: Histologic examination of retina after intravitreal injection; assay type: in vivo, mouse; settings: 50 or 75 mM H-KI20 intravitreal, five days later, mice
[10] = tested on: cornea neovascularization; settings: topical application of high concentrations; cited from earlier work

JNK2, sequence (P45984 whole entry): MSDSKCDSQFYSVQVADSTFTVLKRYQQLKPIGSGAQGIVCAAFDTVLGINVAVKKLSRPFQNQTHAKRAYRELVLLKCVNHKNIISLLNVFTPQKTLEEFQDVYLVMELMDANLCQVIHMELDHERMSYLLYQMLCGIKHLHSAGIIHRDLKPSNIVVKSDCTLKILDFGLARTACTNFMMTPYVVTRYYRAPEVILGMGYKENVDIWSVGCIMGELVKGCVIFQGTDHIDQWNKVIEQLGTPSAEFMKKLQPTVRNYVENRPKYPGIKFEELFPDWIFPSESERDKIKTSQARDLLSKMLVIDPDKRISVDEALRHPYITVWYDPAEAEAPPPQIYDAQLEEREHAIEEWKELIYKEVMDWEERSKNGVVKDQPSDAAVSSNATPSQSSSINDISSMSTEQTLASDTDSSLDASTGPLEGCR

Bevacizumab [Avastin]
VEGF-induced tube formation (tube length and branch points) [1]: significantly inhibited
migration of VEGF-stimulated HRECs (wound closure) [2]: inhibited the migration of cells significantly

FITC-H-KI20: FITC-labeled H-KI20 used to test cellular permeability (IIGKGRSYKGTVSITKSGIK; also: FITC-labeled, site not given here)
mean fluorescence intensity (MFI) compared with untreated cells ([3]; 30 minutes): 217 fold
MFI after 24 hours compared with that after 30 minutes ([3]; 24 hours vs 30 minutes): 3.67 fold

IIGKGRSYKGTVSITKSGIK [H-KI20]
cytotoxicity / proliferation of HRECs (MTS) [4]: no effect on the proliferation of HRECs
cell roundness [5]: no effect on the roundness of cells
Kd [6]: 83.7 µM
persistence of concentration in ocular tissues after topical instillation [7]: maintained for at least three hours
stability at 4°C compared with 37°C ([8]; BSS, PBS and HBS, n = 4 or 5): more stable
stability in H2O and PBS ([8]; H2O and PBS pH 7.4, 37°C, incubation for 24 or 48 hours): partially degraded
retinal histology (HE) after intravitreal injection [9]: All layers of the retina were normal and intact, without edema or inflammatory or immune reactions
cell ultrastructure of cornea and conjunctiva [10]: no effect on the cell ultrastructure of cornea and conjunctiva
